From ChEMBL document CHEMBL3271933, “Inhibitors of hepatic mixed function oxidase. 3. Inhibition of hepatic microsomal aniline hydroxylase and aminopyrine demethylase by 2,6- and 2,4-dihydroxyphenyl alkyl ketones and related compounds” (J Med Chem, 1977) come the findings set out here.

Counter-ions that a name gives are not always drawn. Calls of active or inactive are those of the source. The rule behind the calls is not given here.

The nature of experiment [1]: Inhibition of aniline hydroxylase activity of mixed function oxidase system in Wistar rat liver microsomes assessed as conversion of aniline to p-aminophenol after 10 mins. As to conditions: read-out: I50. Background: Microsomes from liver hold many membrane-bound enzymes, among them those of drug oxidation.
The nature of experiment [2]: Inhibition of aminopyrine demethylase activity of mixed function oxidase system in Wistar rat liver microsomes assessed as conversion of aminopyrine to 4-aminoantipyrine after 20 mins. As to conditions: read-out: I50. In a few lines:
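Microsomes from phenobarbitone-pretreated male Wistar rats, with the same NADPH-generating cofactors. Incubation in 3.0 mL containing aminopyrine 1.5 μmol and 5.6 mg protein in pH 7.4 phosphate, 20 min. 4-Aminoantipyrine formed was assayed. Benzyl ethers added in DMSO; other inhibitors usually in water. I50 taken from 5–7 inhibitor levels, means of duplicates.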

The subject of experiment [3] is Mus musculus. Kind of experiment: In vivo inhibition of mixed function oxidase system in mouse assessed as prolongation of hexobarbital-induced sleeping time at 100 mg/kg, ip pretreated for 10 mins followed by hexobarbital-challenge relative to control. Further details: scale not given: the % may be the effect or the level left. As to conditions: route intraperitoneal.

Experiment [4] deals with Mus musculus. Briefly: In vivo inhibition of mixed function oxidase system in mouse assessed as increase in zoxazolamine-induced paralysis time at 100 mg/kg, ip pretreated for 10 mins followed by zoxazolamine-challenge relative to control. Also noted: scale not given: the % may be the effect or the level left. The settings on record: route intraperitoneal.
Another experiment is filed under the species Rattus norvegicus. Briefly: Inhibition of aniline hydroxylase activity of mixed function oxidase system in Wistar rat liver microsomes assessed as conversion of aniline to p-aminophenol at 10^-3 M after 10 mins.

With `CCC(=O)c1ccc(O)cc1O`, the figures for the IC50 in experiment [1] and in experiment [2] were 750 µM and 160 µM, respectively.

On to `CCCCOCCOCCOCc1cc2c(cc1CCC)OCO2` [PIPERONYL BUTOXIDE], for which the IC50 in experiment [1] and in experiment [2] was 420 µM each time.

In the case of `CC(=O)c1c(O)cccc1OCc1ccccc1`, the IC50 in experiment [1] is 190 µM; in experiment [2] it was 80 µM. The Activity was determined as 170% in the experiment with Mus musculus [3] and 156% in the experiment with Mus musculus [4].

As for `O=Cc1ccc(O)cc1O`, the IC50 in experiment [1] came out at 1400 µM; in experiment [2], 1100 µM.

Consider `O=Cc1c(O)cccc1O`, for which the IC50 in experiment [1] came to 200 µM; in experiment [2] it was 650 µM.

With `CC(=O)c1c(O)cccc1O`, the values for the IC50 in experiment [1] and in experiment [2] were 210 µM and 140 µM, respectively. Besides, the Activity is on record as 190% with Mus musculus [3] and 164% in the experiment with Mus musculus [4].

With `CCC(=O)c1ccc(OC)cc1O`, the IC50 in experiment [2] was 170 µM. In addition, the inhibition result in the experiment listed under Rattus norvegicus is “inactive”.

Consider `CC(=O)c1ccc(O)cc1O`, for which the IC50 was found to be 700 µM in experiment [1] and 520 µM in experiment [2]. In addition, the Activity with Mus musculus [3] came to 127%; in the experiment on Mus musculus [4], 77%.

Regarding `COc1cccc(O)c1C(C)=O`, the values for the IC50 in experiment [1] and in experiment [2] were 200 µM and 90 µM, respectively. Moreover, in the experiment with Mus musculus [3], the Activity amounted to 233%.

As to `CCCC(C(=O)OCCN(CC)CC)(c1ccccc1)c1ccccc1` [PROADIFEN HYDROCHLORIDE], the IC50 stood at 290 µM in experiment [1] and 6 µM in experiment [2].

Take `CC(=O)c1ccccc1O`: the IC50 in experiment [1] came out at 390 µM; in experiment [2], 320 µM.
